Reference: ChEMBL document CHEMBL3351899, “Novologues containing a benzamide side chain manifest anti-proliferative activity against two breast cancer cell lines” (Bioorg Med Chem Lett, 2014)
Activity calls are given as the source filed them. The calls are words filed in the database; no cut-off is given here.

Columns and labels:
[1] = Antiproliferative activity against human SKBR3 cells; assay type: functional, cell-based, SK-BR-3; conditions: for EC50: Homo sapiens, SK-BR-3
Summary of the method: (§1)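 Cell-based antiproliferation assay in SKBr3 (ER-negative, HER2-overexpressing) and MCF-7 (ER-positive) breast cancer cells. Values are mean ± standard deviation from at least two separate experiments, each run in triplicate.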

[2] = test system: MCF7; test: Antiproliferative activity against human MCF7 cells; assay type: functional; summary of the method: as §1
[3] = biological target: Heat shock protein HSP 90-beta (Homo sapiens) (UniProt P08238); test: Inhibition of HSP90-mediated Her2 degradation in human MCF7 cell lysate after 24 hrs by Western blot analysis; assay type: cell-based
Chain of Heat shock protein HSP 90-beta (Homo sapiens) (P08238 whole entry): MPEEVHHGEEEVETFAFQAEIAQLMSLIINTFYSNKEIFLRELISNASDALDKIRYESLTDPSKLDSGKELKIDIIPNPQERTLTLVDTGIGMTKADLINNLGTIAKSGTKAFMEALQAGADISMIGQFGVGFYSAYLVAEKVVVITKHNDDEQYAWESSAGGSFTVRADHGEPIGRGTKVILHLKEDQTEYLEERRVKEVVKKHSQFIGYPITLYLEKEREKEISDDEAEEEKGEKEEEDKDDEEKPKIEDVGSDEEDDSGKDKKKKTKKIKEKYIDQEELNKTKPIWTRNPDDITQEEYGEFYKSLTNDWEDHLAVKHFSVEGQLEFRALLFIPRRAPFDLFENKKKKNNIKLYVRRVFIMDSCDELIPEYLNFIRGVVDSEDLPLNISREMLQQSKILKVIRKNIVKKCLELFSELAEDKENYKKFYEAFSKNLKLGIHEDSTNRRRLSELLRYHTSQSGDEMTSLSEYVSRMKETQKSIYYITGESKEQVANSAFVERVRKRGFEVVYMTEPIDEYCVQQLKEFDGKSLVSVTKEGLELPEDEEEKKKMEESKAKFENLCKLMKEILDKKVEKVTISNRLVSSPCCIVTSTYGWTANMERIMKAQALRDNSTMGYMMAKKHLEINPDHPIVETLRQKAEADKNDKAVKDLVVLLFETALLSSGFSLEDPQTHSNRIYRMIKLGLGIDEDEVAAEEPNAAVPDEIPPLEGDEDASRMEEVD
Summary of the method: (§2)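 MCF7 cells grown to confluence, seeded at 0.4 x 10^6 cells/well, incubated 24 h, then treated 24 h with varying compound concentrations (0.25% DMSO final) or DMSO vehicle; geldanamycin 0.5 µM as positive control. Cells lysed with protease/phosphatase inhibitors and clarified at 14,000g, 15 min, 4 °C. 5 µg protein run on reducing 10% gels, PVDF transfer, immunoblot with HRP secondary and chemiluminescent detection; actin as loading control.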

[4] = biological target: Heat shock protein HSP 90-beta (Homo sapiens) (UniProt P08238); test: Inhibition of HSP90-mediated Raf-1 degradation in human MCF7 cell lysate after 24 hrs by Western blot analysis; assay type: cell-based; summary of the method: as §2
[5] = biological target: Heat shock protein HSP 90-beta (Homo sapiens) (UniProt P08238); test: Inhibition of HSP90-mediated p-Akt degradation in human MCF7 cell lysate after 24 hrs by Western blot analysis; assay type: cell-based; summary of the method: as §2
[6] = test system: MCF7; test: Effect on HSP90 level in human MCF7 cell lysate at 1 to 25 uM after 24 hrs by Western blot analysis; assay type: functional, cell-based; summary of the method: as §2

| SMILES | Activity [1] [µM] | Activity [2] [µM] | also measured |
| --- | --- | --- | --- |
| CO[C@@H]1[C@@H](O)[C@@H](O)[C@H](Oc2ccc(CCNC(=O)c3ccc(Cl)cc3)c(-c3cccc(C(F)(F)F)c3)c2)OC1(C)C | 14.48 | 11.69 | – |
| CO[C@@H]1[C@@H](O)[C@@H](O)[C@H](Oc2ccc(CCNC(=O)c3ccc(C(C)(C)C)cc3)c(-c3cccc(C(F)(F)F)c3)c2)OC1(C)C | 21.78 | 23.69 | – |
| CO[C@@H]1[C@@H](O)[C@@H](O)[C@H](Oc2ccc(CCNC(=O)c3ccccc3)c(-c3cccc(C(F)(F)F)c3)c2)OC1(C)C | 41.9 | 44.44 | – |
| CO[C@@H]1[C@@H](O)[C@@H](O)[C@H](Oc2ccc3cc(NC(C)=O)c(=O)oc3c2C)OC1(C)C | – | – | EC50 [1]: 10 nM |
| COc1ccc(C(=O)NCCc2ccc(OC3CCN(C)CC3)cc2-c2cccc(C(F)(F)F)c2)cc1 | 2.71 | 4.82 | – |
| CN1CCC(Oc2ccc(CCNC(=O)c3ccccc3)c(-c3cccc(C(F)(F)F)c3)c2)CC1 | 13.22 | 15.07 | – |
| COc1cccc(-c2cc(OC3CCN(C)CC3)ccc2CCNC(=O)c2ccc(OC)c(-c3cccc(OC)c3)c2)c1 | 11.54 | 12.36 | – |
| COc1cccc(-c2cc(C(=O)NCCc3ccc(O[C@@H]4OC(C)(C)[C@H](OC)[C@@H](O)[C@H]4O)cc3-c3cccc(C(F)(F)F)c3)ccc2OC)c1 | 13.98 | 18.4 | – |
| CN1CCC(Oc2ccc(CCNC(=O)c3ccc(Cl)cc3)c(-c3cccc(C(F)(F)F)c3)c2)CC1 | 1.87 | 2.11 | – |
| COc1cccc(-c2cc(C(=O)NCCc3ccc(OC4CCN(C)CC4)cc3-c3cccc(Cl)c3)ccc2OC)c1 | 5.63 | 6.87 | – |
| COc1cccc(-c2cc(C(=O)NCCc3ccc(OC4CCN(C)CC4)cc3-c3cccc(F)c3)ccc2OC)c1 | 2.82 | 3.19 | – |
| COc1cccc(-c2cc(C(=O)NCCc3ccc(OC4CCN(C)CC4)cc3-c3cccc(C(F)(F)F)c3)ccc2OC)c1 | 1.52 | 1.62 | inhibition [3]: Dose-dependent effect; inhibition [4]: Dose-dependent effect; inhibition [5]: Dose-dependent effect; Activity [6]: Active |
| COc1ccc(C(=O)NCCc2ccc(O[C@@H]3OC(C)(C)[C@H](OC)[C@@H](O)[C@H]3O)cc2-c2cccc(C(F)(F)F)c2)cc1 | 14.02 | 12.1 | – |
| COc1cccc(-c2cc(C(=O)NCCc3ccc(OC4CCN(C)CC4)cc3-c3ccccc3)ccc2OC)c1 | 6.77 | 8.12 | – |
| CN1CCC(Oc2ccc(CCNC(=O)c3ccc(C(C)(C)C)cc3)c(-c3cccc(C(F)(F)F)c3)c2)CC1 | 1.16 | 1.48 | – |
| CO[C@@H]1[C@@H](O)[C@@H](O)[C@H](Oc2ccc(CCNC(C)=O)c(-c3cccc(C(F)(F)F)c3)c2)OC1(C)C | – | >500 | EC50 [1]: > 500000 nM |
